Results from different studies.
Compare with care: the assays were run in different laboratories.
Target: Cytoplasmic tyrosine-protein kinase BMX (BMX, Homo sapiens, UniProt P51813)
Residues used in one study (P51813 1-675): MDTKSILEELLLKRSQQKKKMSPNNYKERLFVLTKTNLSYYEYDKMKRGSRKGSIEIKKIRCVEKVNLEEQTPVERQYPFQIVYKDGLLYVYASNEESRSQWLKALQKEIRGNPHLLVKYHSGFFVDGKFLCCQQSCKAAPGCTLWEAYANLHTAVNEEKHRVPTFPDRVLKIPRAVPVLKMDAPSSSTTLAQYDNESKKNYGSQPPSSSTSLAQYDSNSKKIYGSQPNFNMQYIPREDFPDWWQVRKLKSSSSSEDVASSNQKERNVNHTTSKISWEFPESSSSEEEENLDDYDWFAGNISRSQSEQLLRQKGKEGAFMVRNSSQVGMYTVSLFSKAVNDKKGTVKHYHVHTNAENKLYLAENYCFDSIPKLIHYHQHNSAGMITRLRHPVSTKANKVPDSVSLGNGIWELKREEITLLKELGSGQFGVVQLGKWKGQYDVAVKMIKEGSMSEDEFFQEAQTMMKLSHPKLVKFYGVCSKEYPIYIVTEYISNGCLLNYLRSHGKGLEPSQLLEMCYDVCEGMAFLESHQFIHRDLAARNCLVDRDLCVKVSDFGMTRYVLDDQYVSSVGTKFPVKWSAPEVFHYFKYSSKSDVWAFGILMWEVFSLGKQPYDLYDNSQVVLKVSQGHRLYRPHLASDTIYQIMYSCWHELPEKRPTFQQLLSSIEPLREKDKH

SMILES | test | setting | remaining binding [%]
Nc1ncc2c(n1)-c1c([nH]c3ccc(C#CC4CC4)cc13)CCCC2 | binding, competition with immobilised ligand | 1 µM | 86
CC(=O)c1c(NS(C)(=O)=O)c2cc(-c3ccc(Cl)cc3)c(-c3ccc(Cl)cc3Cl)nc2n(C)c1=O | cell-free assay, competition with immobilised ligand | 1 µM | 100
F[C@@H]1CCN(c2nccc(-c3cnn4ncccc34)n2)C1 | binding | 1 µM | 83
O=C(NCC1CCOCC1)c1n[nH]cc1NC(=O)c1c(F)cccc1F | binding, competition with immobilised ligand | 1 µM | 100
C[C@@H](c1cccc(C#N)c1)n1cc(Cl)cc(C(N)=O)c1=N | cell-free assay, competition with immobilised ligand | 1 µM | 95
CN(C)c1nccc(-c2cnc3ncccn23)n1 | binding | 1 µM | 100
CNC(=O)[C@@H]1CC[C@@H](n2c(-c3ccc4cnccc4c3)nc3ccc(C(=O)NCc4cccc(C(N)=O)c4)cc32)C1 | binding, competition with immobilised ligand | 1 µM | 100
CCOCCn1cc(C(=O)Nc2ccc(-n3nc(-c4cccnc4)cc3C(F)(F)F)cn2)ccc1=O | cell-free assay, competition with immobilised ligand | 1 µM | 84
c1cnn2ncc(-c3ccnc(N4CCC45COC5)n3)c2c1 | binding | 1 µM | 90
C[C@@H](c1ccc(-n2cnc3c(N)ncnc32)cc1)N1CCc2nn(C)c(Cc3ccccc3)c2C1=O | binding, competition with immobilised ligand | 0.1 µM | 52
C[C@@H]1CCN(c2nccc(-c3cnn4ncccc34)n2)C1 | binding | 1 µM | 100
O=C(c1ccc(Nc2ncc(Cl)c(-c3cc4ccccc4s3)n2)cc1)N1CCC(N2CCCC2)CC1 | binding, competition with immobilised ligand | 1 µM | 75
CN(CCCC(F)(F)F)c1nccc(-c2cnn3ncccc23)n1 | binding | 1 µM | 83
O=C(c1ccc(Nc2nccc(-c3cc4ccccc4s3)n2)cc1)N1CCC(N2CCCC2)CC1 | binding, competition with immobilised ligand | 1 µM | 91
Cc1cnn2ncc(-c3ccnc(N(C)C)n3)c2c1 | binding | 1 µM | 96
CCCOc1ccc([C@H]2[C@H](C(=O)O)[C@@H](c3ccc4c(c3)OCO4)CN2CC(=O)Nc2c(CC)cccc2CC)cc1 | cell-free assay, competition with immobilised ligand | 1 µM | 100
O=C(NCCCN1CCOCC1)c1ccc(Nc2ncc(Cl)c(-c3ccc(Cl)s3)n2)cc1 | binding, competition with immobilised ligand | 1 µM | 89
Cc1cc(-n2nc(Cc3cc(F)cc(C(F)(F)F)c3)nc2C)ccc1C(N)=O | cell-free assay, competition with immobilised ligand | 1 µM | 100
c1cncc(-c2cccc(Nc3nccc(NC4CCCCC4)n3)c2)c1 | binding, competition with immobilised ligand | 10 µM | 82
CN1CCN(c2cnc3c(C4CCN(C(=O)c5ccc(OC(F)(F)F)cc5N)CC4)ncnc3c2)CC1 | cell-free assay, competition with immobilised ligand | 1 µM | 100
COc1cnc(Nc2cccc(S(N)(=O)=O)c2)nc1N1CCN(c2ccccc2)C(=O)C1 | binding, competition with immobilised ligand | 1 µM | 100
